From ChEMBL document CHEMBL5385922 (J Med Chem, 2024)
The source made the active and inactive calls. The rule behind the calls is not given here.

Experiments:
[1] = biological target: T1, Protein disulfide-isomerase (Homo sapiens, UniProt P07237); assay: Covalent inhibition of PDI (unknown origin) by GSSG fluorescence assay
Target sequence in this assay (P07237 whole entry): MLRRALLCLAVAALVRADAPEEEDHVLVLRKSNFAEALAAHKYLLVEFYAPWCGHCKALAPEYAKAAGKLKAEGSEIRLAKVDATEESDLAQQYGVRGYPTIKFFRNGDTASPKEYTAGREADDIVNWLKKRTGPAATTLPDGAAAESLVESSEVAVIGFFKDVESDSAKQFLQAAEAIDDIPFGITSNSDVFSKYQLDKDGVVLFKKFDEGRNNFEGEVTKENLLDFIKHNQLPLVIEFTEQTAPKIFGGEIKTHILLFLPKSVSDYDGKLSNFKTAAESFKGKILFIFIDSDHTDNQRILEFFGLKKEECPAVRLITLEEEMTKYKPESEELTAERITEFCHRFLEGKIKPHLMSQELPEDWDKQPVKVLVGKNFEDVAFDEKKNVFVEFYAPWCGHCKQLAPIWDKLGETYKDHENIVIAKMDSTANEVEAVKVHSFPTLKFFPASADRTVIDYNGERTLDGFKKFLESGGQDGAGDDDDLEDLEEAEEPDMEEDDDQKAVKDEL

[2] = system: RPMI-8226; assay: Cytotoxicity against human RPMI-8226 cells assessed as reduction in cell viability at 0.001 to 10 uM incubated for 72 hrs by resazurin assay; assay type: functional, cell-based; conditions: dose 0.001-10 µM
Procedure, shortened: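 RPMI8226 cells exposed to compounds for 72 h at 37 °C, 5% CO2 with DMSO control; viability measured by resazurin assay, n = 4.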

[3] = system: MDA-MB-231; assay: Cytotoxicity against human MDA-MB-231 cells assessed as reduction in cell viability incubated for 24 hrs by resazurin assay; assay type: functional, cell-based
Procedure, shortened: (§1)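 Cell lines kept at 37 °C in humidified 5% CO2. Cells exposed to compounds for 24 h with DMSO control; viability measured by resazurin assay. Mean ± SEM, n = 3.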

[4] = system: A549; assay: Cytotoxicity against human A549 cells assessed as reduction in cell viability incubated for 24 hrs by resazurin assay; assay type: functional, cell-based; procedure, shortened: as §1
[5] = system: Platelet; assay: Antiplatelet activity in human platelets assessed as inhibition of U46619-induced platelet aggregation upto 40 uM by turbidimetric analysis; assay type: functional, cell-based
[6] = system: RPMI-8226; assay: Cytotoxicity against human RPMI-8226 cells assessed as reduction in cell viability incubated for 24 hrs by resazurin assay; assay type: functional, cell-based; procedure, shortened: as §1
[7] = system: Platelet; assay: Antiplatelet activity in human platelets assessed as inhibition of collagen-induced platelet aggregation upto 40 uM by turbidimetric analysis; assay type: functional, cell-based
[8] = biological target: T1, Protein disulfide-isomerase; assay: Covalent inhibition of PDI (unknown origin) by insulin aggregation assay
Target sequence in this assay (P07237 whole entry): as above

[9] = biological target: T1, Protein disulfide-isomerase; assay: Non-covalent inhibition of human recombinant PDI assessed as inhibition of E-GSH formation using Di-E-GSSG as substrate at 10 uM measured for 60 mins in presence of DTT and 1 mM GSH by fluorescence based analysis
Procedure, shortened: (§2)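 Human rPDI incubated with compounds at 10 μM in the presence of DTT (5 μM) or GSH (1 mM). PDI activity read by Di-E-GSSG assay (E-GSH fluorescence). Mean ± SEM of three independent experiments.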
Target sequence in this assay (P07237 18-508 limits assumed): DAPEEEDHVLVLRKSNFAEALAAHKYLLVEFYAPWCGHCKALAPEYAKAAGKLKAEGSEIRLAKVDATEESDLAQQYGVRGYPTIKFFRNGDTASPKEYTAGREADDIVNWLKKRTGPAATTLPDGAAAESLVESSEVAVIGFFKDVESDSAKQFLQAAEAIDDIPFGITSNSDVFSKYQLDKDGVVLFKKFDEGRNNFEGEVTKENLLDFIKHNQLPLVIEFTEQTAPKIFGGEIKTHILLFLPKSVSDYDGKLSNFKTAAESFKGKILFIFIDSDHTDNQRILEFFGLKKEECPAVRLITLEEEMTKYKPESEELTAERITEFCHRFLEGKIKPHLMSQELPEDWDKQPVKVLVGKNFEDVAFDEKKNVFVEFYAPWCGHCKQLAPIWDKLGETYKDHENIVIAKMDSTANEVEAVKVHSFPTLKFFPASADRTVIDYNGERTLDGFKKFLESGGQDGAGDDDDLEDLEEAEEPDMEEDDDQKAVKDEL

[10] = Stability of the compound in aqueous solution at 400 uM measured after 30 mins by UPLC-MS analysis; assay type: physicochemical; conditions: buffer, 0.5 h
Procedure, shortened: (§3)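 Compounds (400 μM) incubated in water with or without GSH (4 mM) at 37 °C for 30 min. Diluted 1:1 with methanol, then analysed by UPLC-MS on a BEH C18 column (water/acetonitrile gradient, 0.4 mL/min, 40 °C) in positive/negative ion mode.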

[11] = GSH reactivity in aqueous solution assessed as GSH-adduct formation at 400 uM incubated for 30 mins in presence of GSH by UPLC-MS analysis; assay type: physicochemical; conditions: buffer, 0.5 h; procedure, shortened: as §3
[12] = system: Platelet; assay: Antiplatelet activity against tumor cells-stimulated human platelets assessed as inhibition of A549 cells-induced platelet aggregation at 1 uM by turbidometric aggregometry; assay type: functional, cell-based
Procedure, shortened: (§4)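 Washed human platelets from ACD-anticoagulated blood of healthy volunteers, stirred at 1200 rpm, 37 °C, in 0.375% plasma. Aggregation was induced by A549 (1 × 10^4 cells/mL), MDA-MB-231 (1 × 10^2 cells/mL) or RPMI8226 (1 × 10^5 cells/mL) cells. Read-out is the maximal increase in light transmission by turbidimetric aggregometry. n = 3.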

[13] = system: Platelet; assay: Inhibition of tumor cell-induced platelet secretion in human platelets assessed as inhibition of A549-induced PDGF secretion at 1 uM by ELISA; assay type: functional, cell-based
Procedure, shortened: (§5)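 Washed human platelets were co-incubated with A549 cells under TCIPA conditions (0.375% plasma, stirred, 37 °C) for 25 min in the aggregometer, then centrifuged at 13,000g for 1 min. Supernatant PDGF-BB measured by ELISA and ATP by bioluminescent assay. Mean ± SEM, at least three independent experiments.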

[14] = system: Platelet; assay: Antiplatelet activity against tumor cells-stimulated human platelets assessed as inhibition of MDA-MB-231 cells-induced platelet aggregation at 1 uM by turbidometric aggregometry; assay type: functional, cell-based; procedure, shortened: as §4
[15] = system: Platelet; assay: Inhibition of tumor cell-induced platelet secretion in human platelets assessed as inhibition of A549-induced ATP secretion at 1 uM by bioluminescent assay; assay type: functional, cell-based; procedure, shortened: as §5
[16] = system: Platelet; assay: Antiplatelet activity against tumor cells-stimulated human platelets assessed as inhibition of RPMI-8226 cells-induced platelet aggregation at 1 uM by turbidometric aggregometry; assay type: functional, cell-based; procedure, shortened: as §4
[17] = system: Platelet; assay: Inhibition of tumor cell-induced platelet secretion in human platelets assessed as inhibition of A549-induced PDGF secretion at 1 to 5 uM by ELISA; assay type: functional, cell-based; conditions: dose 1-5 µM; procedure, shortened: as §5
[18] = system: Platelet; assay: Antiplatelet activity against tumor cells-stimulated human platelets assessed as inhibition of MDA-MB-231 cells-induced platelet aggregation at 2 uM by turbidometric aggregometry; assay type: functional, cell-based; procedure, shortened: as §4
[19] = system: A549; assay: Inhibition of platelet-enhanced cell growth in human A549 cells assessed as reduction in cell viability at 0.5 to 2 uM co-incubated with platelets for 48 hrs by trypan blue exclusion assay; assay type: functional, cell-based; conditions: dose 0.5-2 µM
Procedure, shortened: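 A549 cells (1 × 10^4/well) co-incubated with washed human platelets (1 × 10^7/well) in 0.375% plasma for 48 h at 37 °C, 5% CO2. After PBS washing, viable cancer cells counted by trypan blue exclusion. Mean ± SEM, at least three independent experiments.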

[20] = system: Platelet; assay: Inhibition of tumor cell-induced platelet secretion in human platelets assessed as inhibition of A549-induced ATP secretion at 1 to 5 uM by bioluminescent assay; assay type: functional, cell-based; conditions: dose 1-5 µM; procedure, shortened: as §5
[21] = system: Platelet; assay: Antiplatelet activity against tumor cells-stimulated human platelets assessed as inhibition of A549 cells-induced platelet aggregation at 2 uM by turbidometric aggregometry; assay type: functional, cell-based; procedure, shortened: as §4
[22] = system: A549; assay: Cytotoxicity against human A549 cells assessed as reduction in cell viability at 0.5 to 2 uM incubated for 48 hrs by trypan bue exclusion assay; assay type: functional, cell-based; conditions: dose 0.5-2 µM
[23] = biological target: T1, Protein disulfide-isomerase; assay: Covalent inhibition of human recombinant PDI assessed as inhibition of E-GSH formation using Di-E-GSSG as substrate at 10 uM measured for 60 mins in presence of DTT and 1 mM GSH by fluorescence based analysis; procedure, shortened: as §2
Target sequence in this assay (P07237 18-508 limits assumed): as above

[24] = system: U-87 MG; assay: Cytotoxicity against human U87 cells assessed as reduction in cell viability incubated for 24 hrs by resazurin assay; assay type: functional, cell-based, U-87MG ATCC; procedure, shortened: as §1
[25] = system: Platelet; assay: Antiplatelet activity against tumor cells-stimulated human platelets assessed as inhibition of RPMI-8226 cells-induced platelet aggregation at 2 uM by turbidometric aggregometry; assay type: functional, cell-based; procedure, shortened: as §4
[26] = system: Platelet; assay: Antiplatelet activity against tumor cells-stimulated human platelets assessed as inhibition of A549 cells-induced platelet aggregation at 100 uM by turbidometric aggregometry; assay type: functional, cell-based; procedure, shortened: as §4
[27] = system: Platelet; assay: Antiplatelet activity in human platelets assessed as inhibition of U46619-induced platelet aggregation by turbidimetric analysis; assay type: functional, cell-based
Procedure, shortened: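 Washed human platelets from ACD-anticoagulated volunteer blood, stimulated with U46619 (1 μM). Aggregation measured turbidimetrically under stirring (1200 rpm) at 37 °C as the maximal increase in light transmission.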

[28] = system: Platelet; assay: Inhibition of tumor cell-induced platelet secretion in human platelets assessed as inhibition of A549-induced ATP secretion at 100 uM by bioluminescent assay; assay type: functional, cell-based; procedure, shortened: as §5
[29] = system: Platelet; assay: Antiplatelet activity against tumor cells-stimulated human platelets assessed as inhibition of MDA-MB-231 cells-induced platelet aggregation at 100 uM by turbidometric aggregometry; assay type: functional, cell-based; procedure, shortened: as §4
[30] = system: Platelet; assay: Antiplatelet activity against tumor cells-stimulated human platelets assessed as inhibition of RPMI-8226 cells-induced platelet aggregation at 100 uM by turbidometric aggregometry; assay type: functional, cell-based; procedure, shortened: as §4
[31] = system: Platelet; assay: Inhibition of tumor cell-induced platelet secretion in human platelets assessed as inhibition of A549-induced PDGF secretion at 100 uM by ELISA; assay type: functional, cell-based; procedure, shortened: as §5
[32] = biological target: T2, Protein disulfide-isomerase A4 (Homo sapiens, UniProt P13667); assay: Inhibition of human recombinant ERp72 assessed as inhibition of E-GSH formation using Di-E-GSSG as substrate measured for 60 mins in presence of DTT by fluorescence based analysis
T2 sequence (P13667 whole entry): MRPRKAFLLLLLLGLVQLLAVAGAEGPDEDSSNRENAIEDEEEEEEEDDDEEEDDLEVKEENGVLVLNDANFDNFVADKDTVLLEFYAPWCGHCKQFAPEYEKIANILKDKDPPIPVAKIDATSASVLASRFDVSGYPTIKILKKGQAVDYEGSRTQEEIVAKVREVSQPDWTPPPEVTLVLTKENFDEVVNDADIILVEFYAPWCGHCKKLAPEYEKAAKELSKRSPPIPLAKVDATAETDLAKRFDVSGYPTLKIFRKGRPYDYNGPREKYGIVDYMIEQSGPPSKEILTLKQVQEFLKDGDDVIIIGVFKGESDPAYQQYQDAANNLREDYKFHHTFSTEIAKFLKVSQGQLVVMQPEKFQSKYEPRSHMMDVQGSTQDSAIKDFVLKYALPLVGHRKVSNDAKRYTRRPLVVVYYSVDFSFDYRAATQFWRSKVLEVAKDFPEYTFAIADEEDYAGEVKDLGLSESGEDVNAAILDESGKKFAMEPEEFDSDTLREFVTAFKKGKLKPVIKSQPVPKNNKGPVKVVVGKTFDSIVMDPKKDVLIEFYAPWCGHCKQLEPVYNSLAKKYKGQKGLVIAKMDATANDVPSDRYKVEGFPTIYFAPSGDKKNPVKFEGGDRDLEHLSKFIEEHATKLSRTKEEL
Procedure, shortened: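 Recombinant human ERp72 reductase activity measured with Di-E-GSSG substrate, started with DTT, by fluorometry of E-GSH formation. Mean ± SEM, n = 3.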

[33] = biological target: T1, Protein disulfide-isomerase; assay: Non-covalent inhibition of PDI (unknown origin) by GSSG fluorescence assay
Target sequence in this assay (P07237 whole entry): as the sequence (P07237 whole entry) above

COc1ccc(N2C(=O)/C(=C\c3ccc([N+](=O)[O-])s3)SC2=S)cc1
IC50 [1]: 2.9 µM | Activity [2]: Active

CC(C)(C)CN(C(=O)CCl)C1CCS(=O)(=O)C1 (stereo unspecified)
IC50 [3]: Not Active | IC50 [4]: Not Active | Activity [5]: inactive | IC50 [6]: Not Active | Activity [7]: inactive

C#CC(=O)N(c1ccc(OC)cc1OC)C(C(=O)NCC(=O)OCC)c1cccs1 (stereo unspecified)
IC50 [8]: 10 µM

COc1ccc(SC2=C(c3ccc(O)cc3O)C(=O)c3c(O)cccc3C2=O)cc1
inhibition [9]: Active | Stability [10]: Stable | Activity [11]: Not Active

C#CCCCNC(=O)[C@@H](CCNC(=O)[C@H](Cc1ccccc1)NC(=O)OC(C)(C)C)Cc1ccc(OS(=O)(=O)C=C)cc1
IC50 [8]: 1.7 µM

CCCSc1nc(N[C@@H]2C[C@H]2c2ccc(F)c(F)c2)c2nnn([C@@H]3C[C@H](OCCO)[C@@H](O)[C@H]3O)c2n1
Activity [12]: inactive | inhibition [13]: inactive | Activity [14]: inactive | inhibition [15]: inactive | Activity [16]: inactive

CC(=O)O[C@@H]1O[C@H](CSC2=CC(=O)c3cccc(O)c3C2=O)[C@@H](OC(C)=O)[C@H](OC(C)=O)[C@H]1OC(C)=O
inhibition [17]: Active | Activity [18]: Active | inhibition [19]: Active | inhibition [20]: Active | Activity [21]: Active | Activity [22]: inactive | inhibition [23]: Active | IC50 [24]: > 20 µM | Activity [25]: Active

CC(=O)Oc1ccccc1C(=O)O [ASPIRIN]
Activity [26]: inactive | IC50 [27]: > 200 µM | inhibition [28]: inactive | Activity [29]: inactive | Activity [30]: inactive | inhibition [31]: inactive

CC(=O)OC[C@H]1O[C@@H](SC2=C(c3ccc(O)cc3O)C(=O)c3c(O)cccc3C2=O)[C@H](OC(C)=O)[C@@H](OC(C)=O)[C@@H]1OC(C)=O
Activity [11]: Active | inhibition [23]: Active

COc1cccc(SC2=CC(=O)c3cccc(O)c3C2=O)c1
inhibition [23]: Active

CC(=O)OC[C@H]1O[C@H](OC2=CC(=O)c3cccc(O)c3C2=O)[C@H](OC(C)=O)[C@@H](OC(C)=O)[C@@H]1OC(C)=O
inhibition [17]: Active | Activity [18]: Active | inhibition [19]: Active | inhibition [20]: Active | Activity [21]: Active | Activity [22]: inactive | inhibition [23]: Active | IC50 [32]: 4.01 µM | Activity [25]: Active

O=c1c(O[C@@H]2O[C@H](CO)[C@@H](O)[C@H](O)[C@H]2O)c(-c2ccc(O)c(O)c2)oc2cc(O)cc(O)c12 [ISOQUERCETIN]
inhibition [9]: Active | IC50 [33]: 7.1 µM
